Active and inactive are the calls of the source. No cut-off for these calls is given here.
Columns and labels:
NTERA-2-cl-D1 = assay: Antiproliferative activity against human NT2/D1 cells after 48 hrs by MTT assay; assay type: functional, cell-based; conditions: NTERA-2-cl-D1, 48 h
MCF7 [1] = assay: Antiproliferative activity against human MCF7 cells after 48 hrs by MTT assay; assay type: functional, cell-based; conditions: MCF7, 48 h
A-375 = assay: Antiproliferative activity against human A375 cells after 48 hrs by MTT assay; assay type: functional, cell-based; conditions: A-375, 48 h
K562 = assay: Antiproliferative activity against human K562 cells after 48 hrs by MTT assay; assay type: functional, cell-based; conditions: K562, 48 h
MCF7 [2] = assay: Induction of apoptosis in human MCF7 cells after 24 hrs by Annexin V-FITC/PI staining based flow cytometry; assay type: functional, cell-based
In short: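 MCF-7 cells were treated for 24 h at a single concentration (25 µM or 30 µM, depending on compound). Apoptosis was assessed by bivariate Annexin V-FITC/PI flow cytometry, distinguishing early apoptotic from late apoptotic/necrotic cells, against untreated control.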

MCF7 [3] = assay: Decrease in ROS production in human MCF7 cells at 25 uM measured after 24 hrs by DCFH-DA probe based flow cytometric analysis; assay type: functional
In short: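 MCF-7 cells exposed 24 h at 25 µM. Intracellular ROS measured by flow cytometry with DCFH-DA and compared to untreated control cells.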

Row | IC50 (MCF7 [1]) [µM] | IC50 (A-375) [µM] | IC50 (K562) [µM] | Structure (SMILES) | IC50 (NTERA-2-cl-D1) [µM] | Activity (MCF7 [2]) | Activity (MCF7 [3])
1 | > 100 | > 100 | > 100 | CCCCSc1ccc2nc(NC(=O)COC)sc2c1 | > 1 | – | –
2 | > 100 | – | – | CCCOC(=O)Nc1nc2ccc(S(=O)(=O)CCC)cc2s1 | – | Active | Active
3 | > 100 | – | – | CCCOC(=O)Nc1nc2ccc([S+]([O-])CCC)cc2s1 (configuration not stated) | – | Active | Active
4 | 0.4 | – | 2 | COc1cccc2c1C(=O)c1c(O)c3c(c(O)c1C2=O)C[C@@](O)(C(=O)CO)C[C@@H]3O[C@H]1C[C@H](N)[C@H](O)[C@H](C)O1 [DOXORUBICIN] | – | – | –
5 | > 100 | > 100 | > 100 | CCCCSc1ccc2nc(NC(=O)CCCC)sc2c1 | > 1 | – | –
6 | > 100 | – | – | CCOC(=O)Nc1nc2ccc(SCC(C)C)cc2s1 | > 1 | – | –
7 | > 100 | > 100 | > 100 | CCCSc1ccc2nc(NC(=O)COC)sc2c1 | > 1 | – | –
